From ChEMBL document CHEMBL4699498 (J Med Chem, 2020)
Activity calls are given as the source filed them. The rule behind the calls is not given here.

Tests used:
[1] = biological target: T1, Protein cereblon/Poly [ADP-ribose] polymerase 1 (Homo sapiens, UniProt P09874+Q96SW2); assay: Protac activity at CRBN/PARP1 in human Capan1 cells assessed as induction of PARP1 degradation at 1 to 1000 nM incubated for 24 hrs by Western blot analysis; assay type: cell-based; conditions: CAPAN-1, dose nM 1-1000, time 24.0 hrs
In short: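 Capan-1 cells were treated 24 h (1-1000 nM, or a wider dose range for DC50). Lysis was in RIPA buffer with protease inhibitors, and 20-30 μg protein was blotted. PARP1 was normalized to β-tubulin and to DMSO control, quantified by densitometry. DC50 came from two independent experiments.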
Target sequence in this assay (P09874 2-1014 limits assumed): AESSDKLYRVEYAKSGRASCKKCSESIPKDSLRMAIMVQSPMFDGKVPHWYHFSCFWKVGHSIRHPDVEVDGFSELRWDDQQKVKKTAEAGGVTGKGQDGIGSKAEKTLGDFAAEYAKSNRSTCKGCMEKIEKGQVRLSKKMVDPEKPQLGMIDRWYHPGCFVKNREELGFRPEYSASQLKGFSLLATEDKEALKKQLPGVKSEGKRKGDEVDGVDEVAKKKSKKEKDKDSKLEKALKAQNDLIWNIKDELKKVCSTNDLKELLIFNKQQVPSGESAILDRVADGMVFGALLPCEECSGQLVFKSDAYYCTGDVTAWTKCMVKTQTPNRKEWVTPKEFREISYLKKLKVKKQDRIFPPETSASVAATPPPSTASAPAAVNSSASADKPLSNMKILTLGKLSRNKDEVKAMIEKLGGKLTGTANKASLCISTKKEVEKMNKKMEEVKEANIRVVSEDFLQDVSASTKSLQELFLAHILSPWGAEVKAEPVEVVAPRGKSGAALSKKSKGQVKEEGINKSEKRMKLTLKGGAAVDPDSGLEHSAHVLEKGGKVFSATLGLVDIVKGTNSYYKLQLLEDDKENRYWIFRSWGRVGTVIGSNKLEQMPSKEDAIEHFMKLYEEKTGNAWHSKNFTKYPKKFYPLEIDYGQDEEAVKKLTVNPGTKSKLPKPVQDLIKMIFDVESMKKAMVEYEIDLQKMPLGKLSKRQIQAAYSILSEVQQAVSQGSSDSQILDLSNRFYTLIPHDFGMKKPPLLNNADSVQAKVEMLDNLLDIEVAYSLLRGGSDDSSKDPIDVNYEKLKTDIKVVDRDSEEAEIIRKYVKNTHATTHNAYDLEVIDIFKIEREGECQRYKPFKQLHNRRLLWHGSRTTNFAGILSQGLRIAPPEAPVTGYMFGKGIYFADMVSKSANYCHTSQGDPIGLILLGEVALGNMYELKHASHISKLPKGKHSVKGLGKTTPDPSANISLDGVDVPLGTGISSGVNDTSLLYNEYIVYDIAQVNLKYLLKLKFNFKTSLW
Target sequence in this assay (Q96SW2 whole entry partner): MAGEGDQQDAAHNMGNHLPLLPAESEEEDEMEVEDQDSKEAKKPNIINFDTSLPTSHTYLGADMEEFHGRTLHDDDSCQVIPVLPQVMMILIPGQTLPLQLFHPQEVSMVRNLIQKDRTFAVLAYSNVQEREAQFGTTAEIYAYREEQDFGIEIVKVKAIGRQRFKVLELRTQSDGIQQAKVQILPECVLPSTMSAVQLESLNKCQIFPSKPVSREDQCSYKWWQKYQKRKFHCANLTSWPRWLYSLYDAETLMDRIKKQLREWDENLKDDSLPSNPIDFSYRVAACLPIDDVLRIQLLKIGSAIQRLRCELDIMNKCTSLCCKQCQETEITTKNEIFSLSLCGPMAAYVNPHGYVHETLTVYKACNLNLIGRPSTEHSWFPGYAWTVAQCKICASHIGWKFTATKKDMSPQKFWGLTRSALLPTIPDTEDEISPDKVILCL

[2] = biological target: T1, Protein cereblon/Poly [ADP-ribose] polymerase 1; assay: Protac activity at CRBN/PARP1 in human MDA-MB-436 cells assessed as induction of PARP1 degradation incubated for 24 hrs by Western blot analysis; assay type: cell-based
In short: (§1)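 Concentration-response over a wide range, 24 h exposure; PARP1 quantified by western blot and normalized to β-tubulin density; DC50 derived from two biologically independent experiments.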
Target sequence in this assay (P09874 whole entry): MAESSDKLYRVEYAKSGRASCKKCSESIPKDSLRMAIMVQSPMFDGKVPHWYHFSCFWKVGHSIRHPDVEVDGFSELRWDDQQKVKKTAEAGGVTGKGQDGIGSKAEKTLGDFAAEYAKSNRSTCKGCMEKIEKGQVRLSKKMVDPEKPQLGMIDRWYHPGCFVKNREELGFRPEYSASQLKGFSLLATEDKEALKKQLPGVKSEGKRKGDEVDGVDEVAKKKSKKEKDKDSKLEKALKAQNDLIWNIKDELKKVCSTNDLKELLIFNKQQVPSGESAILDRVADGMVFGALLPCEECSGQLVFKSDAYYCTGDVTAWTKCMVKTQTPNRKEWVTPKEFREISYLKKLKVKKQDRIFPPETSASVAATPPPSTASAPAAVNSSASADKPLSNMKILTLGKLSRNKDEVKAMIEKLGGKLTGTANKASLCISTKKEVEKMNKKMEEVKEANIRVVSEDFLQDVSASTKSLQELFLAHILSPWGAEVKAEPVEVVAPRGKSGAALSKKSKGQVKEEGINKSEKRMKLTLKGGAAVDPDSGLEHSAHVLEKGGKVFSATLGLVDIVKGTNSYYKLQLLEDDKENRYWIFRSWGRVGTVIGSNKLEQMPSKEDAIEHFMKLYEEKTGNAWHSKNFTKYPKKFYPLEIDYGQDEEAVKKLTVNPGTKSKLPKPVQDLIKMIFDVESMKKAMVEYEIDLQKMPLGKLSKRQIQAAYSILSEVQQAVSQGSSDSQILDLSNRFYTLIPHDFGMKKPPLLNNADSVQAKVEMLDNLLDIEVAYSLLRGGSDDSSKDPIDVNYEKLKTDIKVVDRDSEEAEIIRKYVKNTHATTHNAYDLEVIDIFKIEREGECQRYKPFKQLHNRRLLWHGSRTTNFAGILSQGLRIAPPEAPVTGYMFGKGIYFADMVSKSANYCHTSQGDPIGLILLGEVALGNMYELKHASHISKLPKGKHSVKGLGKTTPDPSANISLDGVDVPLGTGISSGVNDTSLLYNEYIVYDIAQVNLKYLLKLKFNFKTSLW
Target sequence in this assay (Q96SW2 whole entry): as the sequence (Q96SW2 whole entry partner) above

[3] = biological target: T1, Protein cereblon/Poly [ADP-ribose] polymerase 1; assay: Protac activity at CRBN/PARP1 in human SW-620 cells assessed as induction of PARP1 degradation incubated for 24 hrs by Western blot analysis; assay type: cell-based; in short: as §1
Target sequence in this assay (P09874 whole entry): as the sequence (P09874 whole entry) above
Target sequence in this assay (Q96SW2 whole entry): as the sequence (Q96SW2 whole entry partner) above

[4] = biological target: T1, Protein cereblon/Poly [ADP-ribose] polymerase 1; assay: Protac activity at CRBN/PARP1 in human SW-620 cells assessed as induction of PARP1 degradation at 10 nM incubated for 24 hrs by Western blot analysis relative to control; assay type: cell-based
Target sequence in this assay (P09874 2-1014 limits assumed): as the sequence (P09874 2-1014 limits assumed) above
Target sequence in this assay (Q96SW2 whole entry partner): as the sequence (Q96SW2 whole entry partner) above

[5] = biological target: T1, Protein cereblon/Poly [ADP-ribose] polymerase 1; assay: Protac activity at CRBN/PARP1 in human MDA-MB-436 cells assessed as induction of PARP1 degradation at 30 nM measured within 1 hr by Western blot analysis; assay type: cell-based; conditions: time hrs <=1
In short: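 Time course at 30 nM in MDA-MB-436 or SW620 cells; PARP1 immunoblotted at successive time points, β-tubulin as loading control.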
Target sequence in this assay (P09874 2-1014 limits assumed): as the sequence (P09874 2-1014 limits assumed) above
Target sequence in this assay (Q96SW2 whole entry partner): as the sequence (Q96SW2 whole entry partner) above

PC-3 = assay: Antiproliferation activity against human PC-3 assessed as cell growth inhibition incubated for 7 days by CCK-8 assay; assay type: functional, cell-based; conditions: time 7.0 day
In short: (§2)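 Cells were sub-cultured at least twice and seeded for 24 h before dosing. Compounds came from 10 mM DMSO stocks, given as 10 points of 3-fold serial dilution starting at 10-20 μM. Incubation was about 7 days (Capan-1 13 days) at 37 °C, 5% CO2. Read-out was CCK-8 absorbance at 450 nm, as % growth versus DMSO wells (duplicate wells). IC50 was fitted by nonlinear regression; three independent experiments.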

[6] = biological target: T1, Protein cereblon/Poly [ADP-ribose] polymerase 1; assay: Protac activity at CRBN/PARP1 in human MDA-MB-436 cells assessed as induction of PARP1 degradation by measuring PARP1 level at 100 nM pretreated for 2 hrs followed by compound washout and measured after 24 hrs by Western blot analysis; assay type: cell-based
In short: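 MDA-MB-436 cells pretreated 2 h at 100 nM, compound washed out, cells harvested at various times up to 24 h afterwards; PARP1 versus vehicle-treated cells by western blot, β-tubulin loading control.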
Target sequence in this assay (P09874 2-1014 limits assumed): as the sequence (P09874 2-1014 limits assumed) above
Target sequence in this assay (Q96SW2 whole entry partner): as the sequence (Q96SW2 whole entry partner) above

[7] = biological target: T1, Protein cereblon/Poly [ADP-ribose] polymerase 1; assay: Protac activity at CRBN/PARP1 in human MDA-MB-468 cells assessed as induction of PARP1 degradation measured after 24 hrs by Western blot analysis; assay type: cell-based; in short: as §1
Target sequence in this assay (P09874 whole entry): as the sequence (P09874 whole entry) above
Target sequence in this assay (Q96SW2 whole entry): as the sequence (Q96SW2 whole entry partner) above

[8] = biological target: T1, Protein cereblon/Poly [ADP-ribose] polymerase 1; assay: Protac activity at CRBN/PARP1 in human MDA-MB-231 cells assessed as induction of PARP1 degradation measured after 24 hrs by Western blot analysis; assay type: cell-based; in short: as §1
Target sequence in this assay (P09874 whole entry): as the sequence (P09874 whole entry) above
Target sequence in this assay (Q96SW2 whole entry): as the sequence (Q96SW2 whole entry partner) above

[9] = biological target: T1, Protein cereblon/Poly [ADP-ribose] polymerase 1; assay: Protac activity at CRBN/PARP1 in human SW-620 cells assessed as induction of PARP1 degradation at 30 nM incubated for 24 hrs in presence of 0.1 to 1 uM PARP1 inhibitor olaparib by Western blot analysis; assay type: cell-based
Target sequence in this assay (P09874 2-1014 limits assumed): as the sequence (P09874 2-1014 limits assumed) above
Target sequence in this assay (Q96SW2 whole entry partner): as the sequence (Q96SW2 whole entry partner) above

[10] = biological target: Poly [ADP-ribose] polymerase 1 (Homo sapiens, UniProt P09874); assay: Inhibition of recombinant human C-terminal His-tagged PARP1 expressed in Sf9 insect cells preincubated for 20 mins in presence of activated DNA followed by […] addition and further incubated for 2 hrs by chemiluminescence assay
MDA-MB-468 = assay: Antiproliferation activity against human MDA-MB-468 assessed as cell growth inhibition incubated for 7 days by CCK-8 assay; assay type: functional, cell-based; conditions: time 7.0 day; in short: as §2
SW-620 = assay: Antiproliferation activity against human SW620 assessed as cell growth inhibition incubated for 7 days by CCK-8 assay; assay type: functional, cell-based; conditions: time 7.0 day; in short: as §2
[11] = Plasma concentration in ICR mouse at 25 mg/kg, ip at 4 hrs postinjection by LC-tandem mass spectrometry analysis; assay type: ADME, organism-based
In short: (§3)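 Female ICR mice (20-23 g, 6-7 weeks old, n = 3) received a single 25 mg/kg intraperitoneal dose formulated in 5% DMSO/15% Solutol HS15/80% D5W. Plasma was sampled at 0.5, 1, 2, 4, 6, 8 and 24 h and protein-precipitated with methanol. Compound was quantified by LC-MS/MS against a standard curve.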

[12] = Plasma concentration in ICR mouse at 25 mg/kg, ip at 8 hrs postinjection by LC-tandem mass spectrometry analysis; assay type: ADME, organism-based; in short: as §3
[13] = AUC (0 to infinity) in ICR mouse at 25 mg/kg, ip by LC-tandem mass spectrometry analysis; assay type: ADME, organism-based; parameters: time infinity, route intraperitoneal, dose 25 mg/kg; conditions: in vivo; in short: as §3
[14] = Acute toxicity in Balb/c mouse assessed as weight loss at 25 to 50 mg/kg, ip administered 5 times a week for 3 weeks; assay type: organism-based; conditions: in vivo, 504 h, dose 25-50 mg/kg
In short: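 Male BALB/c nude mice (5–6 weeks) received 5×10^6 Capan-1 cells s.c. in the right armpit. At a mean tumour volume of about 150 mm³, mice were randomised by tumour volume and body weight, 6 per group. Dosing was i.p. in 5% DMSO/20% PEG400/10% Cremophor EL/65% saline, once daily five times per week for 3 weeks. Body weight was measured 2–3 times weekly.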

CAPAN-1 = assay: Potentiation of cisplatin induced antitumor activity against CAPAN-1 cells xenografted in Balb/c mouse at 50 mg/kg, ip qd administered for 5 days measured on day 16; assay type: functional, organism-based; conditions: time 16.0 day
In short: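 Male BALB/c nude mice carried Capan-1 xenografts (5×10^6 cells s.c.), randomized at ~150 mm³ (6 per group). Treatment was 25 or 50 mg/kg intraperitoneally or 100 mg/kg by oral gavage, once daily on days 0-4. Cisplatin 6 mg/kg in saline was given intraperitoneally on day 2, 45 min after the partner drug. Tumor volume and body weight were measured 2-3 times weekly.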

[15] = Acute toxicity in Balb/c mouse xenografted with Capan1 cells assessed as lethality at 25 to 50 mg/kg, ip qd administered for 5 days in presence of cisplatin; assay type: organism-based; conditions: in vivo, 120 h, dose 25-50 mg/kg, time 5 day
In short: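 Male BALB/c nude mice (5–6 weeks) carried s.c. Capan-1 xenografts (5×10^6 cells, right armpit) and were randomised at about 150 mm³, 6 per group. The agent was given once daily on days 0–4, by oral gavage or i.p., in DMSO/PEG400/Cremophor EL/saline vehicle. Cisplatin 6 mg/kg in saline was given i.p. on day 2, 45 min after the agent. Body weight was recorded 2–3 times weekly.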

[16] = biological target: T1, Protein cereblon/Poly [ADP-ribose] polymerase 1; assay: Protac activity at CRBN/PARP1 in human MDA-MB-436 cells assessed as induction of PARP1 degradation at 30 nM incubated for 24 hrs in presence of NEDD8-activating E1 enzyme inhibitor MLN4924 by Western blot analysis
Target sequence in this assay (P09874 2-1014 limits assumed): as the sequence (P09874 2-1014 limits assumed) above
Target sequence in this assay (Q96SW2 whole entry partner): as the sequence (Q96SW2 whole entry partner) above

Poly [ADP-ribose] polymerase 1, sequence (P09874 whole entry): as the sequence (P09874 whole entry) above

O=C(CCCCCCCCCCC(=O)N1CCN(C(=O)c2cc(Cc3n[nH]c(=O)c4ccccc34)ccc2F)CC1)NCCNc1cccc2c1C(=O)N(C1CCC(=O)NC1=O)C2=O (stereo not given)
Activity [1]: Active | DC50 [2]: 1.26 nM | DC50 [3]: 0.509 nM | Activity [4]: > 99% | Activity [5]: Active | Activity (PC-3): Active | Activity [6]: Below limit of detection | DC50 [7]: 0.263 nM | DC50 [8]: 0.228 nM | Activity [9]: inactive | IC50 [10]: 2.3 nM | Activity (MDA-MB-468): Active | Activity (SW-620): Active | concentration at 4 h [11]: 182 nM | concentration at 8 h [12]: 95 nM | AUC(0-inf) [13]: 5360 ng·h/mL | Activity [14]: Non-Toxic | Activity (CAPAN-1): Active | Activity [15]: Non-Toxic | Activity [16]: inactive
